# FN deposit inh: inhibitors of fibronectin matrix deposition, primary screen, AH1F cells, Alexa488-fibronectin fluorescence, plate reader; AH1F fibroblasts, overnight; inhibition, % at 12.6 µM; 350,000 compounds, 0.086% hits; AID 743247, 2014;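 active means mean inhibition across replicates of 30% or more, regardless of how many single replicates reach that level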;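 further: positive control wells lacked labelled fibronectin entirely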
#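 test system = AH1F fibroblasts assembling fluorescent fibronectin matrix | quantity = 10000 AH1F cells per well | buffer or medium = DMEM plus 2% serum, read in PBS | doses = single dose, pinned | incubation = 1 h cell attachment, overnight exposure to compound and label | detection = fluorescence at 485 nm excitation, 525 nm emission | read-out basis = inhibition from reduced deposited-fibronectin fluorescence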
# HIV Env fusion: inhibitors of HIV-1 Env-driven cell-cell fusion, primary screen, HeLa-JRFL effector, CEM21 target cells, luciferase. inhibition, % at 12.3 µM. 360,000 compounds, 1.1% hits. AID 651610, 2012;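 active means mean replicate inhibition score of at least 50 and every replicate individually at or above 50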;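 further: 0% = plate neutral controls and 100% = maraviroc near 300 nM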
# ERp5 block: inhibitors of ERp5-driven insulin aggregation, primary screen, biochemical, turbidity, absorbance 650 nm, single point; Protein disulfide-isomerase A6 (Homo sapiens), Q15084; 90 min; inhibition, % at 9.99 µM; 350,000 compounds, 0.05% hits; AID 651711, 2012;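 active means mean replicate inhibition above about 25%, with every replicate also reaching it, limit read from the data, passing the limit was not always enough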
# PDI inh: inhibitors of human PDI, primary screen, biochemical, turbidity, single point, plate reader. AID 588391, 2011. inhibition, % at 10 µM. 350,000 compounds, 0.052% hits. PDI insulin aggregation turbidity, A650, 90 min;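 active means mean inhibition across replicates of 30% or more, whatever share of single replicates reach that level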
# PvdQ acylase: P. aeruginosa PvdQ acylase inhibitors, primary screen, biochemical, fluorescence, plate reader and imaging, single point. inhibition, % at 10 µM. 340,000 compounds, 0.063% hits. purified PvdQ acylase. PvdQ acylase [Pseudomonas aeruginosa LESB58]; in the data active means inhibition above about 30%, passing the limit was not always enough;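 further: 0% = vehicle neutral wells and 100% = reference inhibitor wells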
# Ecoli rRNA inh: reduced GFP signal of wild-type E. coli, primary screen, bacterial rRNA inhibitor project, GFP/RFP fluorescence, OD600, single point. E. coli WT GFP vs humanized-ribosome RFP mutants, 24 h; active compounds read low; DMSO median 0, no signal -100. GFP signal change (wild-type ribosome), % (test concentration not listed). 350,000 compounds, 1.6% hits. AID 720706, 2013;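 active means significant combined selectivity score with lowered wild-type GFP, culture density cut under 30%, mutant RFP and density less affected; inactive means any of these conditions unmet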
# Starred values were filed as active, the others as inactive; x = no result shown; [ ] = dose if it differs, or a comment. In the library only some 2.2% were active in any assay of this set; here they are far more common.
SMILES,FN deposit inh,HIV Env fusion,ERp5 block,PDI inh,PvdQ acylase,Ecoli rRNA inh
O=C(Cc1nc2ccccc2[nH]1)c1ccc([N+](=O)[O-])cc1,-3,-73,3,-1,-14,-14
O=C(C[C@H]1C[C@H]2c3cc(NC(=O)NC4CCCCC4)ccc3O[C@H]2[C@H](CO)O1)NCc1ccccc1,-6,6[16.7 µM],5,x,x,5
COc1ccc2c3c(n(C)c2c1)[C@@H](CO)N(C(=O)Nc1ccc(F)cc1)CC31CCN(S(=O)(=O)c2cn(C)cn2)CC1,x,2[16.7 µM],-6,x,x,0
CCOC(=O)C1C(=O)OC(C)(C)C1C(CC)C(=O)c1ccccc1 (stereo unspecified),2,-1,-1,1,7,10
Cc1nnc(NC(=O)C2CCCCC2)s1,x,65*,x,0,-9,x
Cc1cc(C(=O)CSc2nnc3ccccn23)c(C)n1-c1ccccc1,1,61*,x,4,-3,x
COc1ccc(-c2ccc([C@H]3[C@H](C#N)N(C(=O)NC4CCCC4)[C@H]3CO)cc2)cc1,x,-1[16.7 µM],0,x,x,x
O=C(N/N=C/C=C\c1ccccc1[N+](=O)[O-])c1ccccn1,-6,-10,1,8,-8,8
